Source: ChEMBL document CHEMBL1671813, “Discovery of potent competitive antagonists and positive modulators of the P2X2 receptor” (J Med Chem, 2011)
Active and inactive are the calls of the source. No cut-off for these calls is given here.

Assays:
[1] = target: T1, P2X purinoceptor 2 (Rattus norvegicus, UniProt P49653); experiment: Antagonist activity against rat P2X2 receptor expressed in Xenopus laevis oocyte assessed as inhibition of […] inward current by two-electrode voltage-clamp electrophysiology; type: functional
T1 sequence (P49653 whole entry): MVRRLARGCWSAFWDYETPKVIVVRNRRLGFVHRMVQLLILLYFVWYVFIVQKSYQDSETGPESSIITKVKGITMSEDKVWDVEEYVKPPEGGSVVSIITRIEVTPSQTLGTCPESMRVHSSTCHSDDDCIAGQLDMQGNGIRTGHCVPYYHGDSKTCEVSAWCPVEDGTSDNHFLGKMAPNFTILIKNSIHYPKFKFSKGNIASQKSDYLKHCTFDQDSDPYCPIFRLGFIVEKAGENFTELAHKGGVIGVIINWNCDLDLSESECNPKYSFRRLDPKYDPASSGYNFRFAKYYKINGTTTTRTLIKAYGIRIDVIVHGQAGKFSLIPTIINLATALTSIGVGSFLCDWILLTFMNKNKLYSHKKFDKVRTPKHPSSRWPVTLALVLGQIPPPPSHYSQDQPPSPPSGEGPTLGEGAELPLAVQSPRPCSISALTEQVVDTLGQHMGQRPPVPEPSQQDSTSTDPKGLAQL
Summary of the method: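 Rat P2X2 or P2X4 cRNA was injected into collagenase-defolliculated Xenopus oocytes, which were kept at 19°C in ORi. Two-electrode voltage clamp was run 2-3 days later with perfusion in calcium-free Mg-ORi. 10 μM ATP was applied until steady-state current, then coapplied with incrementally larger test concentrations, with ATP-alone washout between. Inhibition was taken from the stationary current ratio, and IC50 from a Hill fit to pooled data.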

[2] = target: T1, P2X purinoceptor 2; experiment: Antagonist activity against rat P2X2 receptor expressed in Xenopus laevis oocyte assessed as inhibition of ATP-induced inward current by two-electrode voltage-clamp electrophysiology
[3] = target: P2Y purinoceptor 6 (Rattus norvegicus) (UniProt Q63371); experiment: Antagonist activity against rat P2Y6 receptor expressed in 1321N1 astrocytoma cells by calcium mobilization assay
[4] = target: P2Y purinoceptor 4 (Homo sapiens, UniProt P51582); experiment: Antagonist activity against human P2Y4 receptor expressed in 1321N1 astrocytoma cells by calcium mobilization assay; type: functional, cell-based
Summary of the method: (§1)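 Astrocytoma cell lines stably transfected with human P2Y2, human P2Y4 or rat P2Y6 receptor. Inhibition of receptor-mediated intracellular calcium mobilization was measured.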

[5] = target: P2Y purinoceptor 2 (Homo sapiens, UniProt P41231); experiment: Antagonist activity against human P2Y2 receptor expressed in 1321N1 astrocytoma cells by calcium mobilization assay; type: functional, cell-based; summary of the method: as §1
[6] = target: T2, P2X purinoceptor 2 (Rattus norvegicus) (UniProt P49653); experiment: Antagonist activity against rat P2X2 receptor expressed in Xenopus laevis oocyte assessed as potentiation of ATP-induced inward current at 100 nM by two-electrode voltage-clamp electrophysiology
T2 sequence (whole entry): T1 sequence (P49653 whole entry)

[7] = target: T1, P2X purinoceptor 2; experiment: Positive modulator activity against rat P2X2 receptor expressed in Xenopus laevis oocyte assessed as maximum ATP-induced inward current by two-electrode voltage-clamp electrophysiology in presence of 10 uM ATP
[8] = target: T2, P2X purinoceptor 2 (Rattus norvegicus); experiment: Antagonist activity against rat P2X2 receptor expressed in Xenopus laevis oocyte assessed as maximum current amplitude by two-electrode voltage-clamp electrophysiology; type: functional
Summary of the method: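 Rat P2X2-expressing oocytes were voltage-clamped in Mg-ORi. Test compound at 100 nM was coapplied with 10 μM ATP. Current amplitude was expressed as a percentage of the current elicited by ATP alone (set at 100%).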

[9] = Selectivity ratio of IC50 for rat P2X2 receptor to IC50 for rat P2X3 receptor
[10] = target: T3, P2X purinoceptor 7 (Rattus norvegicus, UniProt Q64663); experiment: Antagonist activity against rat P2X7 receptor expressed in Xenopus laevis oocyte assessed as inhibition of […] inward current by two-electrode voltage-clamp electrophysiology; type: functional
T3 sequence (Q64663 whole entry): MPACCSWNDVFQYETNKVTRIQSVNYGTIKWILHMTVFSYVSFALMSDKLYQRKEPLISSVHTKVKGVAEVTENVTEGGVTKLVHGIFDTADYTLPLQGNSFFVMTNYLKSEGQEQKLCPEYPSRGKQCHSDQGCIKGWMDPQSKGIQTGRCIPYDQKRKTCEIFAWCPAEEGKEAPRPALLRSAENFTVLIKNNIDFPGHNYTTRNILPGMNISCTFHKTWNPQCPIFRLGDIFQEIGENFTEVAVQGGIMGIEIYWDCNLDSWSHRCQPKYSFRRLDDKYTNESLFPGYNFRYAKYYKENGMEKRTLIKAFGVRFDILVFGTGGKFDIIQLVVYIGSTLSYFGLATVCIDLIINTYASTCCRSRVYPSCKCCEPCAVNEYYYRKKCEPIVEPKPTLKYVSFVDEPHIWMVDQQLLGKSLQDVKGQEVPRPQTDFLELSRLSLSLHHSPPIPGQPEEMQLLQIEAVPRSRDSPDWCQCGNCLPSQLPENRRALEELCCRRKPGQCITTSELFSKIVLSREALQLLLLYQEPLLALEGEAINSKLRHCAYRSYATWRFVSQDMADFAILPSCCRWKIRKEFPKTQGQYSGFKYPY

[11] = target: T4, P2X purinoceptor 4 (Rattus norvegicus, UniProt P51577); experiment: Antagonist activity against rat P2X4 receptor expressed in Xenopus laevis oocyte assessed as inhibition of ATP-induced inward current by two-electrode voltage-clamp electrophysiology
T4 sequence (P51577 whole entry): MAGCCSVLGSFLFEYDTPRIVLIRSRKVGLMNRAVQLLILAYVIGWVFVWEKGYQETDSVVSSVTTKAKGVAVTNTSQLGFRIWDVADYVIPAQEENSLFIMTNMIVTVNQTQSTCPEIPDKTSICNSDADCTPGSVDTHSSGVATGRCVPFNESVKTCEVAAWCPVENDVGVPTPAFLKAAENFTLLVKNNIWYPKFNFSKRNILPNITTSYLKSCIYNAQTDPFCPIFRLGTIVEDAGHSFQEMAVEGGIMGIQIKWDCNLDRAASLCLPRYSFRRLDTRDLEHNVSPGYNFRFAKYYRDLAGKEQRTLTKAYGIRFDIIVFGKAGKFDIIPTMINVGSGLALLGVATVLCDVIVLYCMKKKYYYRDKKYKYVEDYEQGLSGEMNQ

[12] = target: T5, P2X purinoceptor 3 (Rattus norvegicus, UniProt P49654); experiment: Antagonist activity against rat P2X3 receptor expressed in Xenopus laevis oocyte assessed as inhibition of alpha, beta-meATP-induced inward current by two-electrode voltage-clamp electrophysiology; type: functional
T5 sequence (P49654 whole entry): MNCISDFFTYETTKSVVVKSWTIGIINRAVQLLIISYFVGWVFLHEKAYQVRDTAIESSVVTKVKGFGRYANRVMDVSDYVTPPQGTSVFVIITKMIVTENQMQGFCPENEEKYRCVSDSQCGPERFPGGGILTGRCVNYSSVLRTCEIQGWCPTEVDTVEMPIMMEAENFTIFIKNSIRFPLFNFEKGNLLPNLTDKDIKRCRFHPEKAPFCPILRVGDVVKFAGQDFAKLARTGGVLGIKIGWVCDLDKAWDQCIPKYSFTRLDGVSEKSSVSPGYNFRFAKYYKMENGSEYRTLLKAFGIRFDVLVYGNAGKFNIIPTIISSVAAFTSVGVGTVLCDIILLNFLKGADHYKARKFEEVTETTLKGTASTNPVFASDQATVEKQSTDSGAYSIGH

[13] = Selectivity ratio of IC50 for rat P2X2 receptor to IC50 for rat P2X4 receptor
[14] = target: T6, P2X purinoceptor 1 (Rattus norvegicus, UniProt P47824); experiment: Antagonist activity against rat P2X1 receptor expressed in Xenopus laevis oocyte assessed as inhibition of alpha, beta-meATP-induced inward current by two-electrode voltage-clamp electrophysiology; type: functional
T6 sequence (P47824 whole entry): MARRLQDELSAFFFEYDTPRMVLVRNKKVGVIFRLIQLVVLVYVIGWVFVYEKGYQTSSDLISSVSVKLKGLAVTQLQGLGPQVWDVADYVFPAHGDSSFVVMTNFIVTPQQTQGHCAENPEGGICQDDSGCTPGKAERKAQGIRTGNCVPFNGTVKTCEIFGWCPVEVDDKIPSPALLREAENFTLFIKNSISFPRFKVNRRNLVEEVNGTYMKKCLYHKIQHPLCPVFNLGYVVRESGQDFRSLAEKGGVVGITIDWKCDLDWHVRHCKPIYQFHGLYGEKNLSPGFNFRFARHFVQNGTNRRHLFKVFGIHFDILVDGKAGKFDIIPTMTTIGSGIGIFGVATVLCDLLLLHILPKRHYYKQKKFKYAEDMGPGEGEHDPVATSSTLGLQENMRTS

[15] = Selectivity ratio of IC50 for rat P2X2 receptor to IC50 for rat P2X7 receptor
[16] = Selectivity ratio of IC50 for rat P2X2 receptor to IC50 for rat P2X1 receptor
[17] = Selectivity ratio of IC50 for rat P2X2 receptor to IC50 for rat P2X2/3 receptor
[18] = target: T7, P2X2/P2X3 receptor (Rattus norvegicus, UniProt P49653+P49654); experiment: Antagonist activity against rat P2X2/3 receptor expressed in Xenopus laevis oocyte assessed as inhibition of alpha, beta-meATP-induced inward current by two-electrode voltage-clamp electrophysiology; type: functional
T7 sequence (P49653 whole entry): T1 sequence (P49653 whole entry)
T7 sequence (P49654 whole entry): T5 sequence (P49654 whole entry)
Summary of the method: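 Heteromer formed by injecting rP2X2 and rP2X3 cRNA at 1:2 (w/w). Agonist 1 μM α,β-meATP, applied repeatedly to keep homomeric P2X3 desensitized. Same steady-state coapplication protocol in Ca-free Mg-ORi. IC50 from a Hill fit to pooled data from 5-7 experiments.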

[19] = target: P2Y purinoceptor 12 (Homo sapiens, UniProt Q9H244); experiment: Displacement of [3H]PSB0413 from human platelet P2Y12 receptor
Sequence of P2Y purinoceptor 12 (Q9H244 whole entry): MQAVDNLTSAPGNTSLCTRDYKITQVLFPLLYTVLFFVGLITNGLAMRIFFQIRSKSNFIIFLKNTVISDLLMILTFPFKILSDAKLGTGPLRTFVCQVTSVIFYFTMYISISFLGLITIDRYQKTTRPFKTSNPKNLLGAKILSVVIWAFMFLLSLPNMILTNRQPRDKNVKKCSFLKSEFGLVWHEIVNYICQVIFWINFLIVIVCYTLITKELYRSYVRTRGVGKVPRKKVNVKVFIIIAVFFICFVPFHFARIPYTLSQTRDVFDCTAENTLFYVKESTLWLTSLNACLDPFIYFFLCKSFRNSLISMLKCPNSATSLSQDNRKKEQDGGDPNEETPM

Sequence of P2Y purinoceptor 2 (P41231 whole entry): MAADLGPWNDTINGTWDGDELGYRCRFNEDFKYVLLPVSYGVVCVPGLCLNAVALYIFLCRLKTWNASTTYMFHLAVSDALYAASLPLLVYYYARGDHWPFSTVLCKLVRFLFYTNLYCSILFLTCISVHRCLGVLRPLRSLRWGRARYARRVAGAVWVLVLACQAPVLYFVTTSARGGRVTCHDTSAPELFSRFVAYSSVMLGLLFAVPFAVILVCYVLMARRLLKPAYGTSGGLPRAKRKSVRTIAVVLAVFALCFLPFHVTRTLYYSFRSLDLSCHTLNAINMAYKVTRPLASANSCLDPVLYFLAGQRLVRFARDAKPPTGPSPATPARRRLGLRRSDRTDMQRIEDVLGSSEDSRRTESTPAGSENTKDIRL
Sequence of P2Y purinoceptor 4 (P51582 whole entry): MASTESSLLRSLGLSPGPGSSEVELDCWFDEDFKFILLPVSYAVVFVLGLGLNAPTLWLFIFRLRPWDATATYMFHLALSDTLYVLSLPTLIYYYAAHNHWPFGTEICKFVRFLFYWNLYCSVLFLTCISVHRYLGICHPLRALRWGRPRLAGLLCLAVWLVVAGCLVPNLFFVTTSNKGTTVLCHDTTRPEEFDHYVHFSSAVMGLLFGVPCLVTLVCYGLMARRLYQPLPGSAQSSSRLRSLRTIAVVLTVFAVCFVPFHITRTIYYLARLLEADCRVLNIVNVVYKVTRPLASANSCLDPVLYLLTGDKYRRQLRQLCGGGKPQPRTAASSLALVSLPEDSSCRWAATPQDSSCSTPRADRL

IC50 [3] [µM]	IC50 [4] [µM]	IC50 [5] [µM]	IC50 [11] [µM]	Ki [19] [µM]	Compound	IC50 [1] [µM]	IC50 [2] [µM]	also measured
> 10	> 10	> 10	–	–	Nc1c(S(=O)(=O)O)cc(Nc2cccc(Cc3ccccc3)c2)c2c1C(=O)c1ccccc1C2=O	–	–	potentiation % [6]: 120%
4.56	–	10	–	–	Nc1c(S(=O)(=O)O)cc(Nc2cccc(Oc3ccccc3)c2)c2c1C(=O)c1ccccc1C2=O	–	–	EC50 [7]: 0.489 µM; Activity [8]: Active; potentiation % [6]: 132%
3.92	> 10	10	> 10	10	Cc1cccc(Nc2cc(S(=O)(=O)O)c(N)c3c2C(=O)c2ccccc2C3=O)c1	–	0.8	–

Further lines, the compound ahead of its results:

Compound	IC50 [3] [µM]	IC50 [4] [µM]	IC50 [5] [µM]	IC50 [11] [µM]	Ki [19] [µM]	IC50 [1] [µM]	IC50 [2] [µM]	also measured
Nc1ncnc2c1ncn2[C@@H]1O[C@H](COP(=O)(O)OP(=O)(O)OP(=O)(O)O)[C@H]2OC3(O[C@H]21)C([N+](=O)[O-])=CC(=[N+]([O-])[O-])C=C3[N+](=O)[O-] (stereo partly drawn) [TNP-ATP SODIUM]	–	–	–	–	–	39.8	4	–
Nc1c(S(=O)(=O)O)cc(Nc2ccc(S(=O)(=O)O)c(Nc3nc(Cl)nc(Cl)n3)c2)c2c1C(=O)c1ccccc1C2=O	> 10	> 10	10	> 10	–	–	0.079	IC50 [9]: 0.0053 µM; IC50 [10]: > 10 µM; IC50 [12]: 0.494 µM; IC50 [13]: > 0.12 µM; IC50 [14]: 0.422 µM; IC50 [15]: > 0.12 µM; IC50 [16]: 0.0062 µM; IC50 [17]: 0.0132 µM; IC50 [18]: 1.04 µM
Cc1cc(/N=N/c2ccc(S(=O)(=O)O)cc2S(=O)(=O)O)c(COP(=O)(O)O)c(C=O)c1O	–	–	–	–	–	39.8	4	–
COc1cccc(Nc2cc(S(=O)(=O)O)c(N)c3c2C(=O)c2ccccc2C3=O)c1	> 10	10	10	> 10	10	–	0.623	–
Nc1c(S(=O)(=O)O)cc(Nc2ccc(Nc3nc(Cl)nc(Nc4cccc(S(=O)(=O)O)c4)n3)c(S(=O)(=O)O)c2)c2c1C(=O)c1ccccc1C2=O [RB 2]	4.34	–	–	–	0.68	39.8	4	–
